In PMC6311382 (Angewandte Chemie (International ed. in English), 2015):

Legend:
H. pylori HtrA [1] = target: T1, H. pylori HtrA (Helicobacter pylori, UniProt G2J5T2); experiment: Western blot analysis of recombinant E-cadherin cleavage by HtrA; type: biochemical
T1 sequence (G2J5T2 18-475): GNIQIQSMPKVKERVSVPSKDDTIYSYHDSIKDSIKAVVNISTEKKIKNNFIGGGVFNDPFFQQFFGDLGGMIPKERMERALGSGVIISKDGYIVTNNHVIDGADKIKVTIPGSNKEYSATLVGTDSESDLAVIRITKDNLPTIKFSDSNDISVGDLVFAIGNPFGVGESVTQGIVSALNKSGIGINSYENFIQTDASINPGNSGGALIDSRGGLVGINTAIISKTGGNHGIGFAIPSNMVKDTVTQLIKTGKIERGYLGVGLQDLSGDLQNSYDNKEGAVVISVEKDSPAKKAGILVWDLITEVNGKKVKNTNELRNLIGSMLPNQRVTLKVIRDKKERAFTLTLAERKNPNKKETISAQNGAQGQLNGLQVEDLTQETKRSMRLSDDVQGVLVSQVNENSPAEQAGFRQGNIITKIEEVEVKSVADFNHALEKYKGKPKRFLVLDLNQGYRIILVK
Outline: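 Recombinant full-length 130 kDa E-cadherin is incubated with H. pylori HtrA and test compound at a range of concentrations. HtrA proteolysis is read by Western blot as generation of the roughly 90 kDa soluble E-cadherin fragment.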

[2] = tested on: wild-type Campylobacter jejuni transmigration; experiment: Transwell migration assay, Campylobacter jejuni; type: cell-based; conditions: 50 and 100 μM, 24 h
Outline: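 Transmigration of wild-type Campylobacter jejuni is followed over 24 h with test compound at two concentrations. Bacteria are counted as colony-forming units. N = 3 independent experiments. Significance at 24 h is tested by one-way ANOVA (Dunnett) against the untreated control.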

H. pylori HtrA [3] = target: T1, H. pylori HtrA; experiment: SPR binding affinity and kinetics to HtrA
[4] = tested on: wild-type H. pylori transmigration; experiment: Transwell migration assay across polarized MKN-28 epithelial layer; type: cell-based, Helicobacter pylori; conditions: 50 μM, 24 h, MKN-28 cells
Outline: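 Wild-type H. pylori crossing a polarized epithelial layer of human gastric adenocarcinoma MKN-28 cells in a transwell system, followed for 24 h with test compound at two concentrations. Transmigrated bacteria are read as colony-forming units. Significance at 24 h is tested by one-way ANOVA (Dunnett) against the untreated control.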

[5] = type: physicochemical; conditions: dynamic light scattering
H. pylori HtrA [6] = target: T1, H. pylori HtrA; experiment: 1H STD NMR binding experiment; conditions: 10 μM HtrA

| Structure (SMILES) | proteolytic activity of HtrA (H. pylori HtrA [1]; at 50 μM) | concentration at which inhibition of E-cadherin cleavage is seen (H. pylori HtrA [1]; recombinant E-cadherin) | inhibition of C. jejuni transmigration, compared with H. pylori [2] | koff (H. pylori HtrA [3]) | LE (ligand efficiency) (H. pylori HtrA [3]; = −1.4 logKD/(number of non-hydrogen atoms)) | inhibition of H. pylori transmigration [4] | solubility kinetic [5] | saturation transfer / binding to HtrA (H. pylori HtrA [6]) |
| --- | --- | --- | --- | --- | --- | --- | --- | --- |
| Cc1ccc(C)n1[C@@H](Cc1ccc(-c2ccc(C(=O)O)o2)cc1)C(=O)O [Compound 2] | blocked | 10 µM | strikingly dissimilar outcome | 1.8 s⁻¹ | 0.24 | significant effects | > 100 µM | direct binding |
| CO[C@@H]1O[C@H](CO)[C@@H](O)[C@H](O)[C@H]1O [β-methyl-D-glucoside, reference compound] | – | – | – | – | – | – | – | no saturation transfer |
